Test results: ChEMBL document CHEMBL2057137, “Lead optimization studies on FimH antagonists: discovery of potent and orally bioavailable ortho-substituted biphenyl mannosides” (J Med Chem, 2012); call rule not given here

How the values were obtained:
[1] = Binding affinity to biotinylated Escherichia coli FimH-lectin domain after 30 mins by biolayer interferometry method
Outline: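 FimH lectin domain biotinylated 1:1, loaded at 50μg/ml in HBS (20mM HEPES pH 7.5, 150mM NaCl) onto streptavidin tips, biocytin-blocked. Compound applied as 7 twofold dilutions in HBS for 10 min association, then 30 min dissociation, 30°C with shaking. Referenced to biocytin-blocked pins for drift and nonspecific binding. Kd from global kinetic fitting.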

[2] = tested on: Escherichia coli; assay: Binding affinity to […] Escherichia coli FimH-lectine domain assessed as melting temperature at 100 uM by differential scanning fluorometric assay
Outline: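 Untagged FimH lectin domain (residues 1–158 of UPEC J96 FimH), 5 µg in a 50 µl reaction of HBS (20mM HEPES pH 7.5, 150mM NaCl). Compound at 100µM final, diluted from DMSO stocks, with SYPRO Orange at 5X final. Controls were FimH alone plus 0.2% DMSO. Melt curve ran from 20–90°C in 0.5 °C steps of 15 s each, with fluorescence read on the HEX channel.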

[3] = tested on: Escherichia coli; assay: Inhibition of Escherichia coli FimH-mediated hemagglutinination of human red blood cells assessed as drug level required for > 90% inhibition of hemagglutinination after 30 mins by hemagglutinination inhibition assay
[4] = tested on: Escherichia coli; assay: Antibacterial activity against Escherichia coli K-12 ATCC 25404 assessed as inhibition of biofilm formation after 2 hrs by confocal laser microscopic analysis; type: functional, organism-based; settings: for IC50: Escherichia coli, K-12 ATCC 25404, 2 h
[5] = Plasma concentration in mouse at 50 mg/kg, po measured after 6 hrs; type: ADME, organism-based; set-up: dose 50 mg/kg, route oral
Outline: (§1)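 Oral dosing in mice at 50 mg/kg. Plasma and urine sampled at 30 min and 1, 2, 3, 4, 6 h after dosing. Compound quantified by LC-MS/MS in selected reaction monitoring mode.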

[6] = Drug level in mouse urine at 50 mg/kg, po measured after 6 hrs; type: ADME, organism-based; set-up: dose 50 mg/kg, route oral; settings: read-out: Drug uptake; outline: as §1
[7] = tested on: Mus musculus; assay: Ratio of drug uptake in mouse urine to plasma at 50 mg/kg, po measured after 6 hrs; settings: in vivo
[8] = Effective permeability of the compound by PAMPA assay; type: ADME; set-up: unit not given here
[9] = Drug metabolism in mouse urine assessed as formation of phenolic biphenyl metabolite at 10 to 200 mg/kg, po; type: ADME, organism-based; set-up: dose 10-200 mg/kg, route oral; settings: in vivo
Outline: (§2)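 Oral dosing in mice. Urine and plasma compound levels quantified by LC-MS/MS in selected reaction monitoring mode. The phenolic biphenyl hydrolysis product (R group) in urine was monitored at transition 285/254.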

[10] = Drug level in mouse urine at 100 mg/kg, po measured after 6 hrs; type: ADME, organism-based; set-up: dose 100 mg/kg, route oral; settings: read-out: Drug uptake; outline: as §2
[11] = Plasma concentration in mouse at 100 mg/kg, po measured after 6 hrs; type: ADME, organism-based; set-up: dose 100 mg/kg, route oral; outline: as §2
[12] = tested on: Mus musculus; assay: Stability in mouse urinary tract infection model assessed as hydrolysis of glycosidic bond at 10 to 200 mg/kg, po; type: ADME, organism-based, Urine; set-up: dose 10-200 mg/kg, route oral; settings: in vivo; outline: as §2

Row | SMILES | Kd [1] [nM] | Tm [2] [°C] | EC>90 [3] [µM] | other results
1 | OC[C@H]1O[C@H](Oc2ccc(-c3cccc(C(F)(F)F)c3)cc2)[C@@H](O)[C@@H](O)[C@@H]1O | 1.56 | 68.3 |  | 
2 | CNC(=O)c1cccc(-c2ccc(O[C@H]3O[C@H](CO)[C@@H](O)[C@H](O)[C@@H]3O)cc2)c1 |  | 73.4 | 0.5 | IC50 [4]: 1350 nM
3 | OC[C@H]1O[C@H](Oc2ccc(-c3ccc4ccncc4c3)cc2)[C@@H](O)[C@@H](O)[C@@H]1O |  |  | 0.75 | 
4 | CNC(=O)c1cccc(-c2ccc(O[C@H]3O[C@H](CO)[C@@H](O)[C@H](O)[C@@H]3O)c(C)c2)c1 |  | 74.5 | 0.06 | concentration at 6 h [5]: 100 nM; concentration at 6 h [6]: 4370 nM; Ratio [7]: 10; IC50 [4]: 160 nM; log Pe [8]: -3.89
5 | COC(=O)c1csc(-c2ccc(O[C@H]3O[C@H](CO)[C@@H](O)[C@H](O)[C@@H]3O)cc2)c1 |  |  | 2 | 
6 | CNS(=O)(=O)c1cccc(-c2ccc(O[C@H]3O[C@H](CO)[C@@H](O)[C@H](O)[C@@H]3O)cc2)c1 | 0.49 | 72 |  | 
7 | CNC(=O)c1cc(C(=O)NC)cc(-c2ccc(O[C@H]3O[C@H](CO)[C@@H](O)[C@H](O)[C@@H]3O)cc2)c1 | 0.14 | 74.4 |  | Drug metabolism [9]: Active; concentration at 6 h [10]: 4850 nM; Ratio [7]: 10; MED [4]: 0.74 µM; IC50 [4]: 740 nM; concentration at 6 h [11]: 10 nM; log Pe [8]: -4.51; Stability [12]: Unstable
8 | COC(=O)c1sc(-c2ccc(O[C@H]3O[C@H](CO)[C@@H](O)[C@H](O)[C@@H]3O)cc2)cc1NC(N)=O |  |  | 0.02 | 
9 | OC[C@H]1O[C@H](Oc2ccc3ccccc3c2)[C@@H](O)[C@@H](O)[C@@H]1O | 2.72 | 70.8 |  | 
10 | COC(=O)c1cccc(-c2ccc(O[C@H]3O[C@H](CO)[C@@H](O)[C@H](O)[C@@H]3O)cc2)c1 | 0.08 | 73.4 |  | IC50 [4]: 940 nM; log Pe [8]: -5.42
11 | OC[C@H]1O[C@H](Oc2ccc(-c3ccccc3)cc2)[C@@H](O)[C@@H](O)[C@@H]1O | 3 | 71.2 |  | 
12 | O=c1[nH]ccc2ccc(-c3ccc(O[C@H]4O[C@H](CO)[C@@H](O)[C@H](O)[C@@H]4O)cc3)cc12 |  |  | 0.1 | 
13 | CS(=O)(=O)Nc1cccc(-c2ccc(O[C@H]3O[C@H](CO)[C@@H](O)[C@H](O)[C@@H]3O)cc2)c1 | 2 | 70.9 |  | 
14 | COC(=O)c1cccc(O[C@H]2O[C@H](CO)[C@@H](O)[C@H](O)[C@@H]2O)c1 |  | 70.8 |  | 
15 | COc1ccccc1-c1ccc(O[C@H]2O[C@H](CO)[C@@H](O)[C@H](O)[C@@H]2O)cc1 |  | 70.7 |  | 
16 | CNC(=O)c1cc(C(=O)NC)cc(-c2ccc(O[C@H]3O[C@H](CO)[C@@H](O)[C@H](O)[C@@H]3O)c(C(F)(F)F)c2)c1 |  | 76.2 | 0.008 | concentration at 6 h [5]: 40 nM; concentration at 6 h [6]: 890 nM; Ratio [7]: 10; IC50 [4]: 43 nM; log Pe [8]: -6.27
17 | NC(=O)c1cccc(-c2ccc(O[C@H]3O[C@H](CO)[C@@H](O)[C@H](O)[C@@H]3O)cc2)c1 | 1 | 71.7 |  | 
18 | CN1CCN(C(=O)c2cccc(-c3ccc(O[C@H]4O[C@H](CO)[C@@H](O)[C@H](O)[C@@H]4O)cc3)c2)CC1 |  |  | 4 | 
19 | COC(=O)c1cccc(-c2ccc(O[C@H]3O[C@H](CO)[C@@H](O)[C@H](O)[C@@H]3O)c(C(F)(F)F)c2)c1 |  |  | 0.03 | IC50 [4]: 170 nM; log Pe [8]: -3.91
20 | COC(=O)c1cc(C(=O)OC)cc(-c2ccc(O[C@H]3O[C@H](CO)[C@@H](O)[C@H](O)[C@@H]3O)cc2)c1 |  | 72.5 |  | 
21 | COC(=O)c1cccc(-c2ccc(O[C@H]3O[C@H](CO)[C@@H](O)[C@H](O)[C@@H]3O)c(Cl)c2)c1 |  |  | 0.03 | IC50 [4]: 260 nM; log Pe [8]: -4.29
22 | OCc1cccc(-c2ccc(O[C@H]3O[C@H](CO)[C@@H](O)[C@H](O)[C@@H]3O)cc2)c1 | 2.61 | 71.2 |  | 
23 | COC(=O)c1cccc(-c2ccc(O[C@H]3O[C@H](CO)[C@@H](O)[C@H](O)[C@@H]3O)c(C)c2)c1 |  |  | 0.12 | IC50 [4]: 330 nM
24 | O=C(Nc1cccnc1)c1cccc(-c2ccc(O[C@H]3O[C@H](CO)[C@@H](O)[C@H](O)[C@@H]3O)cc2)c1 |  | 72.5 | 0.37 | 

Row | SMILES | Kd [1] [nM] | Tm [2] [°C] | EC>90 [3] [µM] | other results
25 | OC[C@H]1O[C@H](Oc2ccccc2)[C@@H](O)[C@@H](O)[C@@H]1O |  | 68.9 | 30 | 
26 | COC(=O)c1ccc(-c2ccc(O[C@H]3O[C@H](CO)[C@@H](O)[C@H](O)[C@@H]3O)cc2)cc1 | 3.99 |  |  | 
27 | O=C(c1cccc(-c2ccc(O[C@H]3O[C@H](CO)[C@@H](O)[C@H](O)[C@@H]3O)cc2)c1)N1CCNCC1 |  |  | 4 | 
28 | O=C(O)c1cccc(-c2ccc(O[C@H]3O[C@H](CO)[C@@H](O)[C@H](O)[C@@H]3O)cc2)c1 | 2.21 | 70.9 |  | 
29 | COC(=O)c1cc(-c2ccc(O[C@H]3O[C@H](CO)[C@@H](O)[C@H](O)[C@@H]3O)cc2)ccn1 |  | 73.7 | 0.5 | 
30 | COC(=O)c1cccc(-c2ccc(O[C@H]3O[C@H](CO)[C@@H](O)[C@H](O)[C@@H]3O)cc2C(=O)OC)c1 |  |  | 1 | log Pe [8]: -4.08
31 | OC[C@H]1O[C@H](Oc2ccc(-c3ccc4ncncc4c3)cc2)[C@@H](O)[C@@H](O)[C@@H]1O |  |  | 0.38 | 
32 | OC[C@H]1O[C@H](OCc2ccccc2)[C@@H](O)[C@@H](O)[C@@H]1O | 43.7 |  |  | 
33 | O=C(O)c1cc(C(=O)O)cc(-c2ccc(O[C@H]3O[C@H](CO)[C@@H](O)[C@H](O)[C@@H]3O)cc2)c1 | 14.5 | 72.4 |  | 
34 | OC[C@H]1O[C@H](Oc2ccc(-c3cccc4cnccc34)cc2)[C@@H](O)[C@@H](O)[C@@H]1O |  |  | 0.25 | 
35 | CNC(=O)c1cccc(-c2ccc(O[C@H]3O[C@H](CO)[C@@H](O)[C@H](O)[C@@H]3O)c(C(F)(F)F)c2)c1 |  | 72.3 | 0.03 | Ratio [7]: 10; IC50 [4]: 130 nM
36 | CNC(=O)c1cc(C(=O)NC)cc(-c2ccc(O[C@H]3O[C@H](CO)[C@@H](O)[C@H](O)[C@@H]3O)c(C)c2)c1 |  | 75.8 | 0.016 | Ratio [7]: 10; IC50 [4]: 73 nM; log Pe [8]: -8.46
37 | COC(=O)c1cc(O[C@H]2O[C@H](CO)[C@@H](O)[C@H](O)[C@@H]2O)cc(C(=O)OC)c1 | 3.45 | 73.2 |  | 
38 | COc1cccc(-c2ccc(O[C@H]3O[C@H](CO)[C@@H](O)[C@H](O)[C@@H]3O)cc2)c1 | 1.25 | 71.8 |  | 
39 | O=C(Nc1ccncc1)c1cccc(-c2ccc(O[C@H]3O[C@H](CO)[C@@H](O)[C@H](O)[C@@H]3O)cc2)c1 |  |  | 0.25 | 
40 | COC(=O)c1cccc(-c2ccc(O[C@H]3O[C@H](CO)[C@@H](O)[C@H](O)[C@@H]3O)c(F)c2)c1 |  |  | 0.75 | 
41 | CNC(=O)c1cccc(-c2ccc(O[C@H]3O[C@H](CO)[C@@H](O)[C@H](O)[C@@H]3O)c(Cl)c2)c1 |  |  | 0.12 | Ratio [7]: 10; IC50 [4]: 520 nM
42 | NCCNC(=O)c1cccc(-c2ccc(O[C@H]3O[C@H](CO)[C@@H](O)[C@H](O)[C@@H]3O)cc2)c1 |  |  | 3 | 
43 | CC(=O)Nc1cccc(-c2ccc(O[C@H]3O[C@H](CO)[C@@H](O)[C@H](O)[C@@H]3O)cc2)c1 | 1.14 | 72.3 |  | 
44 | O=C(NCCO)c1cccc(-c2ccc(O[C@H]3O[C@H](CO)[C@@H](O)[C@H](O)[C@@H]3O)cc2)c1 |  |  | 0.5 | 
45 | COC(=O)c1cncc(-c2ccc(O[C@H]3O[C@H](CO)[C@@H](O)[C@H](O)[C@@H]3O)cc2)c1 |  |  | 0.19 | 
46 | COC(=O)c1cccc(-c2ccc(O[C@H]3O[C@H](CO)[C@@H](O)[C@H](O)[C@@H]3O)c(OC)c2)c1 |  |  | 0.19 | IC50 [4]: 890 nM
47 | COC(=O)c1ccc(-c2ccc(O[C@H]3O[C@H](CO)[C@@H](O)[C@H](O)[C@@H]3O)cc2)s1 |  |  | 1 | 
48 | NC(=O)Nc1csc(-c2ccc(O[C@H]3O[C@H](CO)[C@@H](O)[C@H](O)[C@@H]3O)cc2)c1 |  |  | 1 | 
